The text below walks through data of article PMC4038446 (Bioorganic & medicinal chemistry letters, 2012).

The test addresses T1, AKR1C3 (Homo sapiens, UniProt P42330).
T1 sequence (P42330 1-323): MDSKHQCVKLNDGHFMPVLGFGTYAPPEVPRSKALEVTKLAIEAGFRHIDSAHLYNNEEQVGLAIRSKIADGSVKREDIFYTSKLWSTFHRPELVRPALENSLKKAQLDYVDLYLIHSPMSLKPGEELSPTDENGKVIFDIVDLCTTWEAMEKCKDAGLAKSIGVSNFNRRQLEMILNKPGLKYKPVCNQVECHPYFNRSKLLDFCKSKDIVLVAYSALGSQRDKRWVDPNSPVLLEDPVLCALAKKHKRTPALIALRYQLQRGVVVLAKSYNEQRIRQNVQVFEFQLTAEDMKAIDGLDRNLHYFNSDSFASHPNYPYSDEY
Put plainly: primary inhibition assay. To be noted: 10 µM compound, 1-acenaphthenol, NAD+, pH 9.0. Type of test: biochemical. An outline of the steps:
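Recombinant enzyme oxidises 1-acenaphthenol with 2.3 mM NAD+. Medium is 100 mM phosphate pH 9.0, 0.005% Triton X-114, 5% DMSO. […] Test compound is at 10 µM. NADH increase is read at 340 nm, and initial velocities are compared with compound-free controls. Values are the mean of two independent experiments.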
Consider `O=C(Nc1ccc(Br)cc1C(=O)O)c1ccc(F)c([N+](=O)[O-])c1` [Compound 8], for which the “AKR1C3 inhibition (%)” value is “no AKR1C3 isoform inhibition was observed”.

As to `CCOc1cccc(C(=O)Nc2ccc(Br)cc2C(=O)O)c1` [Compound 14], the “AKR1C3 inhibition (%)” value was “almost completely lost”. The value for `CCCCOc1cccc(C(=O)Nc2ccc(Br)cc2C(=O)O)c1` [Compound 15] was “almost completely lost”.
